Calls of active or inactive are those of the source.
Legend:
Plasmodium falciparum [1] = assay: Antimalarial activity against chloroquine-sensitive Plasmodium falciparum 3D7 assessed as parasite growth inhibition; assay type: functional, organism-based
Method in brief: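 P. falciparum 3D7 asexual blood stages grown in 5% human RBC suspension in RPMI 1640 with 0.5% Albumax II, 12 mM bicarbonate, 0.2 mM hypoxanthine (pH 7.3), gentamicin, 37 °C, 1% O2/3% CO2/N2. 10-point, 1-in-3 dilution series from 10 or 25 μM top. SYBR Green I DNA fluorescence (ex 485/em 528 nm). IC50 from ≥3 independent experiments.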

Plasmodium falciparum [2] = assay: Inhibition of Plasmodium falciparum Dd2 ATP4 assessed as increase in cytosolic [Na+] at 1 uM by fluorescence spectrometry
Method in brief: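 Dd2 trophozoites freed from erythrocytes with saponin (0.05% w/v final), loaded with Na+-sensitive dye SBFI. Fluorescence measured and calibrated at 37 °C in plate reader or 1 mL cuvette suspensions. Compound tested at 1 μM. Scored as active if it raised cytosolic [Na+] like 50 nM cipargamin.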

Plasmodium falciparum [3] = assay: Inhibition of Plasmodium falciparum Dd2 ATP4 assessed as increase in cytosolic pH at 5 uM by fluorescence spectrometry
Method in brief: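 Saponin-isolated (0.05% w/v final) Dd2 trophozoites loaded with pH-sensitive dye BCECF. Fluorescence read and calibrated at 37 °C in plate reader or 1 mL suspensions. Compound at 5 μM. Scored as active if it caused cytosolic alkalinization like 50 nM cipargamin.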

inhibition (Plasmodium falciparum [2]) | inhibition (Plasmodium falciparum [3]) | Compound | IC50 (Plasmodium falciparum [1]) [µM]
– | – | O=C(Cc1cccc(Cl)c1)Nc1cn2c(-c3ccc(OC(F)F)cc3)nnc2cn1 | > 10
Active | Active | O=C(Nc1ccc(F)c(Cl)c1)c1cncc2nnc(-c3ccc(OC(F)F)cc3)n12 | 0.191
– | – | Fc1ccc(CCNc2cn3c(-c4ccc(OC(F)F)cc4)nnc3cn2)cc1 | > 10
– | – | FC(F)Oc1ccc(-c2nnc3cncc(OCC(F)(F)F)n23)cc1 | > 10
– | – | CC(O)COc1cncc2nnc(-c3ccc(OC(F)F)cc3)n12 (stereo not drawn) | > 25
Active | Active | Nc1cccc(CCOc2cncc3nnc(-c4ccc(Cl)cc4)n23)c1 | 2.42
Active | Active | CC(C)(C)Oc1ccc(-c2nnc3cncc(OCC(O)c4ccc(F)c(F)c4)n23)cc1 (stereo not drawn) | 0.46
Active | Active | O=C(Nc1ccnc(C(F)(F)F)c1)c1cncc2nnc(-c3ccc(OC(F)F)cc3)n12 | 0.14
– | – | Cc1ccc(COc2cncc3nnc(-c4ccc(C(C)C)cc4)n23)cn1 | > 25
– | – | NCc1cccc(CCOc2cncc3nnc(-c4ccc(Cl)cc4)n23)c1 | 10
Active | Active | O=C(NCc1cccc(C(F)(F)F)c1Cl)c1cncc2nnc(-c3ccc(OC(F)F)cc3)n12 | 0.309
– | – | FC(F)Oc1ccc(-c2nnc3cncc(OCCc4ccco4)n23)cc1 | 1.24
Active | Active | FC(F)Oc1ccc(-c2nnc3cncc(OCCc4ccccc4)n23)cc1 | 0.37
Active | Active | O=C(Nc1ccc(Cl)cc1)c1cncc2nnc(-c3ccc(OC(F)F)cc3)n12 | 5
